Among the data in ChEMBL document CHEMBL4765392, “Development of coumarine derivatives as potent anti-filovirus entry inhibitors targeting viral glycoprotein” (Eur J Med Chem, 2020) are selectivity ratio, CC50 and IC50 values, retold here.

Bounds are passed on as bounds.

Series [1] deals with envelope glycoprotein of Marburgvirus. The experiment in a line: Selectivity index, ratio of CC50 for human A549 cells to IC50 for inhibition of envelope glycoprotein in HIV pseudotyped Marburgvirus infected in human A549 cells assessed as reduction in virus entry. The class given is toxicity, cell-based. As to conditions: read-out: Ratio CC50/IC50. The method in brief:
(§1)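 IC50 wells also got HIV luciferase pseudovirions bearing MARV GP or EBOV GP, read by luciferase. CC50 wells got fresh media, read by CellTiter-Glo. Both values come from logistic dose-response fits, and the index is CC50 divided by IC50.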

Series [2] can be described thus: Cytotoxicity against human A549 cells assessed as reduction in cell viability by Celltiter-Glo assay. The series is classed as cell-based. The method in brief: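 Low-passage A549 cells seeded at 5000/well 24 h ahead, then exposed for 48 h to 3-fold serial compound dilutions in fresh media without virus. Viability read by CellTiter-Glo luminescence and normalized to medium-only cells. CC50 from logistic regression fit of dose-response curves.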

Series [3] can be described thus: Inhibition of envelope glycoprotein in HIV pseudotyped Zaire Ebolavirus infected in human A549 cells assessed as reduction in virus entry measured after 48 hrs by luciferase reporter gene assay. The class given is cell-based. Conditions: A549, 48 h. A digest of the protocol:
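A549 cells (5000/well, seeded 24 h prior) incubated 48 h with 3-fold serial compound dilutions premixed with HIV-backbone luciferase pseudovirions bearing EBOV GP. Entry quantified by luciferase signal, normalized to virus-alone cells. IC50 from logistic regression of dose-response curves.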
In general terms: In a reporter assay the amount or activity of a reporter protein is the signal.

Series [4] concerns envelope glycoprotein of Zaire Ebolavirus. Briefly: Selectivity index, ratio of CC50 for human A549 cells to IC50 for inhibition of envelope glycoprotein in HIV pseudotyped Zaire Ebolavirus infected in human A549 cells assessed as reduction in virus entry. As to conditions: read-out: Ratio CC50/IC50. The series is classed as toxicity, cell-based. A digest of the protocol: as §1

One may read the CC50 as the concentration that lowers cell viability or growth by half. A word on the IC50: it is the concentration that gives 50% inhibition.

As to `Cc1c(Cc2ccc(-c3ccccc3C#N)cc2)c(=O)oc2cc(OCC(O)CN3CCC(C(N)=O)CC3)ccc12` (configuration not stated), the results for the selectivity ratio in series [1] and in series [4] were 18.2 and 17.5, respectively. The CC50 in series [2] was found to be 33.2 µM. In series [3], the half-inhibitory concentration (IC50) was found to be 1.8 µM.

Consider `Cc1c(Cc2ccc(OC(F)(F)F)cc2)c(=O)oc2cc(OC[C@H](O)CN3CCC(C(N)=O)CC3)ccc12`, for which the selectivity ratio in series [1] is 36.3; in series [4], 55.7. In series [2], the CC50 was determined as 52 µM. Also, the IC50 in series [3] was determined as 0.9 µM.

Turning to `Cc1c(Cc2ccccc2)c(=O)oc2cc(OCC(CN3CCC(C(N)=O)CC3)Oc3ccccc3F)ccc12` (configuration not stated), the figures for the selectivity ratio in series [1] and in series [4] were 3.9 and 3.5, respectively. In addition, in series [2], the CC50 was 79.6 µM. Further, the IC50 in series [3] worked out at 22.5 µM.

As to `Cc1c(Cc2ccc(-c3ccccc3)cc2)c(=O)oc2cc(OCC(O)CNc3nccs3)ccc12` (configuration not stated), the figures for the selectivity ratio in series [1] and in series [4] were 29.3 and 14.1, respectively. Moreover, the CC50 in series [2] is 38.1 µM. Moreover, the IC50 in series [3] was determined as 2.7 µM.

Regarding `Cc1c(Cc2ccc(OC(F)(F)F)cc2)c(=O)oc2cc(OCC(O)CNCCc3ccncc3)ccc12` (configuration not stated), the results for the selectivity ratio in series [1] and in series [4] were 10.7 and 6.6, respectively. Further, the CC50 in series [2] was found to be 14.3 µM. In series [3], the IC50 came to 2.2 µM.

As for `COc1ccc(OC(COc2ccc3c(C)c(Cc4ccccc4)c(=O)oc3c2)CN2CCC(C(N)=O)CC2)cc1` (configuration not stated), the figures for the selectivity ratio in series [1] and in series [4] were 11.9 and 9.1, respectively. The CC50 in series [2] is 94.9 µM. The IC50 in series [3] turned out to be 10.5 µM.

Consider `Cc1c(Cc2ccccc2)c(=O)oc2cc(OCC(CN3CCC(C(N)=O)CC3)Oc3ccc([N+](=O)[O-])cc3)ccc12` (configuration not stated), for which the selectivity ratio in series [1] worked out at 11.5; in series [4], 5.9. The CC50 in series [2] turned out to be 94.8 µM. Further, the half-maximal inhibitory concentration (IC50) in series [3] is 16 µM.

For `Cc1c(Cc2ccccc2)c(=O)oc2cc(OCCCNc3nccs3)ccc12`, the selectivity ratio in series [1] was determined as 3.1; in series [4] it was 2.8. In addition, in series [2], the 50% cytotoxic concentration (CC50) stood at 50.1 µM. Also, in series [3], the IC50 came to 18 µM.

With `NC(=O)C1CCN(CC(O)COc2ccc3c(C4CC4)cc(=O)oc3c2)CC1` (configuration not stated), the selectivity ratio is 3 in series [1] and above 5.7 in series [4]. Besides, in series [2], the CC50 was above 100 µM. For the same compound, the IC50 in series [3] came to 17.7 µM.

As for `Cc1c(Cc2ccc(OC(F)(F)F)cc2)c(=O)oc2cc(OC[C@@H](O)CN3CCC(C(N)=O)CC3)ccc12`, the selectivity ratio in series [1] came out at 46.3; in series [4], 92.6. The CC50 in series [2] turned out to be 64.9 µM. Moreover, the IC50 in series [3] amounted to 0.7 µM.

In the case of `Cc1c(Cc2ccc(-c3ccc(C(F)(F)F)cc3)cc2)c(=O)oc2cc(OCC(O)CN3CCC(C(N)=O)CC3)ccc12` (configuration not stated), the selectivity ratio in series [1] was 76.9; in series [4] it was above 85.7. For the same compound, the CC50 in series [2] is above 100 µM. Also, the IC50 in series [3] worked out at 1.2 µM.

Regarding `Cc1c(Cc2ccc(-c3ccc(C#N)c(F)c3)cc2)c(=O)oc2cc(OCC(O)CN3CCC(C(N)=O)CC3)ccc12` (configuration not stated), the selectivity ratio in series [1] amounted to 12.8; in series [4], 8.2. In series [2], the CC50 was 29.1 µM. For the same compound, the IC50 in series [3] stood at 3.5 µM.

As to `NC(=O)C1CCN(CC(O)COc2ccc3c(C4CC4)c(Cc4ccccc4)c(=O)oc3c2)CC1` (configuration not stated), the selectivity ratio in series [1] was 15.3; in series [4], above 10.6. The CC50 in series [2] was above 100 µM. Besides, in series [3], the 50% inhibitory concentration (IC50) is 9.4 µM.

For the compound `COC(CNCCc1ccncc1)COc1ccc2c(C)c(Cc3ccccc3)c(=O)oc2c1` (configuration not stated), the selectivity ratio amounted to 9.6 in series [1] and 5.9 in series [4]. Moreover, in series [2], the CC50 amounted to 16.6 µM. The IC50 in series [3] amounted to 2.8 µM.

Regarding `Cc1c(Cc2ccccc2)c(=O)oc2cc(OCC(CN3CCC(C(N)=O)CC3)Oc3ccc(F)cc3)ccc12` (configuration not stated), the selectivity ratio in series [1] is 5.5; in series [4], 6.4. Moreover, the CC50 in series [2] worked out at 66.4 µM. Besides, the IC50 in series [3] was determined as 10.4 µM.

Take `Cc1c(Cc2ccc(OC(F)(F)F)cc2)c(=O)oc2cc(OCC(O)CNc3nccs3)ccc12` (configuration not stated): the figures for the selectivity ratio in series [1] and in series [4] were 82.5 and 66, respectively. In addition, the CC50 in series [2] came to 99 µM. The IC50 in series [3] worked out at 1.5 µM.

In the case of `NC(=O)C1CCN(CC(O)COc2ccc3c(-c4ccccc4)c(Cc4ccccc4)c(=O)oc3c2)CC1` (configuration not stated), the selectivity ratio in series [1] is 11.6; in series [4] it was 8.6. Also, the CC50 in series [2] was 25.2 µM. For the same compound, the IC50 in series [3] is 2.9 µM.

Turning to `Cc1c(Cc2ccc(-c3ccc(C=O)c(F)c3)cc2)c(=O)oc2cc(OCC(O)CN3CCC(C(N)=O)CC3)ccc12` (configuration not stated), the selectivity ratio in series [1] was determined as 11.9; in series [4], 5.7. In addition, the CC50 in series [2] stood at 62.4 µM. Also, in series [3], the IC50 is 10.9 µM.
